Calls of active or inactive are those of the source. No cut-off for these calls is given here.
Legend:
[1] = tested on: Aspergillus flavus; assay: Antifungal activity against Aspergillus flavus at 5 to 10 ug/spot after 2 to 3 days; format: functional
Procedure, shortened: (§1)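 TLC bioautography: geometric dilutions made from freshly prepared stocks (1-10 mg mL^-1) in a suitable solvent, 10 µL spotted per TLC plate. Plates then sprayed with C. cucumerinum (DSM 62122) or A. flavus (BAFC 589) suspended in nutritive medium, incubated 2-3 days in a moist glass box. Read-out: diameter (mm) of clear inhibition zones against dark gray background; benomyl reference.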

[2] = tested on: Cladosporium cucumerinum; assay: Antifungal activity against Cladosporium cucumerinum at 10 to 60 ug/spot after 2 to 3 days; format: functional; procedure, shortened: as §1
[3] = tested on: Aspergillus flavus; assay: Antifungal activity against Aspergillus flavus at 20 to 60 ug/spot after 2 to 3 days; format: functional; procedure, shortened: as §1
[4] = tested on: Cladosporium cucumerinum; assay: Antifungal activity against Cladosporium cucumerinum at 10 ug/spot after 2 to 3 days; format: functional, organism-based; procedure, shortened: as §1
[5] = tested on: Cladosporium cucumerinum; assay: Antifungal activity against Cladosporium cucumerinum at 20 to 60 ug/spot after 2 to 3 days; format: functional; procedure, shortened: as §1
[6] = tested on: Aspergillus flavus; assay: Antifungal activity against Aspergillus flavus at 5 ug/spot after 2 to 3 days; format: functional
Procedure, shortened: (§2)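 TLC bioautography. Geometric dilutions were made from freshly prepared stock solutions (1-10 mg mL^-1) in a suitable solvent and spotted onto TLC plates. The read-out was the diameter (mm) of clear inhibition zones against a dark grey background.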

[7] = tested on: Cladosporium cucumerinum; assay: Antifungal activity against Cladosporium cucumerinum at 5 ug/spot after 2 to 3 days; format: functional; procedure, shortened: as §2

SMILES | inhibition zone (IZ) [1] [mm] | inhibition zone (IZ) [2] [mm] | inhibition zone (IZ) [3] [mm] | Activity [1] | Activity [2] | Activity [3] | Activity [4] | Activity [5] | further results
CC(C)[C@H](CC[C@@H](C)[C@H]1C[C@@H](O)[C@@H]2[C@]1(C)CC[C@@H]1[C@@]3(C)CC[C@H](OS(=O)(=O)O)C[C@@H]3[C@@H](O)C[C@]12O)O[C@@H]1OC[C@@H](O)[C@H](O)[C@H]1O [PYCNOPODIOSIDE B] | 5 | 7 | 5 | – | – | – | – | – | –
CC(C)[C@H](CC[C@@H](C)[C@H]1C[C@@H](O)[C@@H]2[C@]1(C)CC[C@@H]1[C@@]3(C)CC[C@H](O)C[C@@H]3[C@@H](O)C[C@]12O)O[C@@H]1OC[C@@H](O)[C@H](O)[C@H]1O | – | – | – | inactive | inactive | inactive | inactive | inactive | –
CCCCNC(=O)n1c(NC(=O)OC)nc2ccccc21 [BENOMYL] | – | – | – | – | – | – | – | – | inhibition zone (IZ) [6]: 14 mm; inhibition zone (IZ) [7]: 15 mm
CC(C)[C@H](/C=C/[C@@H](C)[C@H]1C[C@@H](O)[C@@H]2[C@]1(C)CC[C@@H]1[C@@]3(C)CC[C@H](O)C[C@@H]3[C@@H](O)C[C@]12O)O[C@@H]1OC[C@@H](O)[C@H](O)[C@H]1O | – | – | – | inactive | inactive | inactive | inactive | inactive | –
CC(C)[C@H](/C=C/[C@@H](C)[C@H]1C[C@@H](O)[C@@H]2[C@]1(C)CC[C@@H]1[C@@]3(C)CC[C@H](OS(=O)(=O)[O-])C[C@@H]3[C@@H](O)C[C@]12O)O[C@@H]1OC[C@@H](O)[C@H](O)[C@H]1O.[Na+] [MINUTOSIDE A] | 5 | 7 | 5 | – | – | – | – | – | –
C[C@H](/C=C/[C@@H](C)[C@H]1C[C@@H](O)[C@@H]2[C@]1(C)CC[C@@H]1[C@@]3(C)CC[C@H](O[C@@H]4OC[C@@H](O)[C@H](O)[C@H]4O)C[C@@H]3[C@@H](O)C[C@]12O)[C@H](C)C(=O)NCCS(=O)(=O)[O-].[Na+] [MINUTOSIDE B] | – | – | 5 | inactive | – | – | inactive | – | inhibition zone (IZ) [5]: 3 mm
